Experimental data as given in ChEMBL document CHEMBL4334504 (J Med Chem, 2019).
Converted amounts (≈) assume the structure as drawn. The source made the active and inactive calls. The rule behind the calls is not given here.

Tests used:
Clostridioides difficile [1] = test: Antibacterial activity against Clostridium difficile 4118 ATCC BAA 1870 assessed as bacterial growth inhibition incubated for 48 hrs under anaerobic condition by CLSI protocol-based assay; assay type: functional; conditions: 4118 ATCC BAA 1870, 48 h
Method in brief: (§1)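 Broth microdilution following CLSI guidance. Strains pre-grown anaerobically on BHIS agar (BHI plus yeast extract, vitamin K1, hemin) at 37 °C for 48 h. ~10^5 CFU/mL in BHIS broth added to serial compound dilutions. Incubated anaerobically at 37 °C for 48 h. MIC is the lowest concentration showing visible growth inhibition.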

Clostridioides difficile [2] = test: Antibacterial activity against Clostridium difficile VPI 10463 ATCC 43255 assessed as bacterial growth inhibition incubated for 48 hrs under anaerobic condition by CLSI protocol based assay; assay type: functional; conditions: ATCC 43255 VPI 10463, 48 h; method in brief: as §1
Caco-2 = test: Cytotoxicity against human Caco2 cells at > 256 uM measured after 2 hrs by MTS assay; assay type: cell-based; conditions: caco-2, 2 h
HRT-18 cell line = test: Cytotoxicity against human HRT18 cells at > 256 uM measured after 2 hrs by MTS assay; assay type: cell-based; conditions: hrt-18, 2 h
Vero = test: Cytotoxicity against African green monkey Vero cells at > 256 uM measured after 2 hrs by MTS assay; assay type: cell-based; conditions: chlorocebus sabaeus
Bifidobacterium bifidum = test: Effect on growth of Bifidobacterium bifidum 212A ATCC 11863 measured after 48 hrs in anerobic conditions by CLSI method; assay type: organism-based; conditions: in vivo
Escherichia coli = test: Effect on growth of Escherichia coli ATCC 25922 assessed as bacterial growth inhibition measured after 16 to 18 hrs by CLSI method; assay type: organism-based; conditions: in vivo
Method in brief: (§2)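 CLSI microdilution. Colonies from TSA (16-20 h, 37 °C) suspended in PBS to 0.5 McFarland, then diluted in TSB to ~10^5 CFU/mL. Incubated with serial compound dilutions for 16-20 h at 37 °C. MIC is the lowest concentration inhibiting growth.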

Enterobacter cloacae = test: Effect on growth of Enterobacter cloacae ATCC BAA 1143 assessed as bacterial growth inhibition measured after 16 to 18 hrs grown in tryptic soy medium by CLSI method; assay type: organism-based; conditions: in vivo; method in brief: as §2
[3] = Aqueous solubility of compound in PBS buffer at 1 to 100 ug/ml at pH 7.3 to 7.5 measured after 24 hrs by HPLC analysis; assay type: physicochemical
Method in brief: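 3 mg compound in 3 mL PBS (pH 7.3-7.5) shaken 24 h at 25 °C, then centrifuged. Supernatant mixed 1:1 with acetonitrile and analysed by HPLC (C18, 1 mL/min). Solubility calculated from a standard curve (1 mg/mL methanol stock) and the dilution factor.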

[4] = Stability of compound in simulated gastric fluid assessed as parent compound remaining at pH 1.6 measured after 4 hrs by HPLC analysis; assay type: ADME; conditions: read-out: Stability
Method in brief: (§3)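 200 µL of a 50 µg/mL methanol stock mixed with 800 µL SGF (pH 1.6) or SIF (pH 6.0), stirred at 37 °C. Sampled at 4 and 8 h for isocratic HPLC (acetonitrile/water 50:50, 1.0 mL/min, 254 nm). Percent remaining calculated as AUC after incubation / AUC before incubation.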

[5] = Stability of compound in simulated gastric fluid assessed as parent compound remaining at pH 1.6 measured after 8 hrs by HPLC analysis; assay type: ADME; conditions: read-out: Stability; method in brief: as §3
[6] = Stability of compound in simulated intestinal fluid assessed as parent compound remaining at pH 6 measured after 4 hrs by HPLC analysis; assay type: ADME; conditions: read-out: Stability; method in brief: as §3
[7] = Stability of compound in simulated intestinal fluid assessed as parent compound remaining at pH 6 measured after 8 hrs by HPLC analysis; assay type: ADME; conditions: read-out: Stability; method in brief: as §3
[8] = Cytotoxicity against human Caco2 cells measured after 2 hrs by MTS assay; assay type: cell-based; conditions: Caco-2 cells
[9] = Cytotoxicity against human HRT18 cells measured after 2 hrs by MTS assay; assay type: cell-based; conditions: HRT-18 cells
[10] = Cytotoxicity against African green monkey Vero cells measured after 2 hrs by MTS assay; assay type: cell-based; conditions: chlorocebus sabaeus
[11] = test system: Lacticaseibacillus paracasei; test: Effect on growth of Lactobacillus casei ATCC 334 measured after 48 hrs in 5% CO2 by CLSI method
[12] = Effect on growth of Lactobacillus crispatus JV-V01 HM 103 measured after 48 hrs in 5% CO2 by CLSI method; conditions: lactobacillus crispatus jv-v01, 48 h
[13] = Effect on growth of Lactobacillus gasseri EX336960VC03 HM 400 measured after 48 hrs in 5% CO2 by CLSI method; conditions: lactobacillus gasseri ex336960vc03, 48 h
Clostridioides difficile [14] = test: Ratio of MBC99.9 to MIC for Clostridium difficile 4118 ATCC BAA 1870; assay type: functional
Clostridioides difficile [15] = test: Bactericidal activity against Clostridium difficile 4118 ATCC BAA 1870 assessed as reduction in bacterial colony forming units at 8 fold MIC preincubated followed by re-plating on BHIS agar plate and measured after 6 hrs under anaerobic condition by time-kill assay relative to control; assay type: functional; design: scale not given: the % may be the effect or the level left
Clostridioides difficile [16] = test: Bactericidal activity against Clostridium difficile 4118 ATCC BAA 1870 incubated for 48 hrs followed by re-plating on BHIS agar plates and measured after 24 hrs; assay type: functional; conditions: read-out: MBC99.9
Clostridioides difficile [17] = test: Bactericidal activity against Clostridium difficile 4118 ATCC BAA 1870 assessed as reduction in bacterial colony forming units at 8 fold MIC preincubated followed by re-plating on BHIS agar plate and measured after 24 hrs under anaerobic condition by time-kill assay; assay type: functional, organism-based
[18] = Drug level in CDI patient plasma at 200 mg, po administered every 12 hrs for 10 days and measured 3 to 5 hrs post last dose by LC-MS/MS analysis; assay type: ADME, organism-based; conditions: human, in vivo

SMILES	MIC (Clostridioides difficile [1]) [µM]	MIC (Clostridioides difficile [2]) [µM]	Activity (Caco-2)	Activity (HRT-18 cell line)	Activity (Vero)	MIC (Bifidobacterium bifidum) [µM]	MIC (Escherichia coli) [µM]	MIC (Enterobacter cloacae) [µM]	solubility at 24 h [3] [µg/mL]	remaining at 4 h [4] [%]	remaining at 8 h [5] [%]	remaining at 4 h [6] [%]	remaining at 8 h [7] [%]	MIC [11] [µM]	MIC [12] [µM]	MIC [13]	also measured
Cc1nc2c([N+](=O)[O-])csc2c(=O)[nH]1	19 (≈ 4.01 µg/mL)	38 (≈ 8.03 µg/mL)	Non-Toxic	Non-Toxic	Non-Toxic	> 1212	> 1212	> 1212	> 500	90	90	91	76	> 1212	> 1212	> 1212 µM	CC50 at 2 h [8]: > 606 µM; CC50 at 2 h [9]: > 606 µM; CC50 at 2 h [10]: > 606 µM
O=c1[nH]c(/C=C/c2ccc(F)cc2)nc2c([N+](=O)[O-])csc12	3 (≈ 0.952 µg/mL)	6 (≈ 1.9 µg/mL)	Non-Toxic	Non-Toxic	Non-Toxic	> 807	> 807	> 807	14.8 (≈ 46.6 µM)	50	48	60	51	> 807	> 807	> 807 µM	Ratio (Clostridioides difficile [14]): 2; Activity (Clostridioides difficile [15]): 100%; MBC (Clostridioides difficile [16]): 6 µM (≈ 1.9 µg/mL)
Cc1nc2c([N+](=O)[O-])csc2c(=O)n1CCCc1ccccc1	12 (≈ 3.95 µg/mL)	12 (≈ 3.95 µg/mL)	Non-Toxic	Non-Toxic	Non-Toxic	> 777	> 777	> 777	10.8 (≈ 32.7 µM)	45	< 10	< 10	< 10	> 777	> 777	> 777 µM	
Cc1nc(N2CCOCC2)c2scc([N+](=O)[O-])c2n1	14 (≈ 3.92 µg/mL)	14 (≈ 3.92 µg/mL)	Non-Toxic	Non-Toxic	Non-Toxic	> 913	> 913	> 913	18.7 (≈ 66.7 µM)	< 10	< 10	79	80	> 913	> 913	> 913 µM	
Cc1nc2c([N+](=O)[O-])csc2c(=O)n1Cc1ccc([N+](=O)[O-])cc1	6 (≈ 2.08 µg/mL)	12 (≈ 4.16 µg/mL)	Non-Toxic	Non-Toxic	Non-Toxic	> 739	> 739	> 739	12.7 (≈ 36.8 µM)	> 95	> 95	> 95	90	> 739	> 739	> 739 µM	
CCc1c(Cl)c(O)c(Cl)c(O)c1C(=O)O[C@H]1[C@H](O)[C@H](OC)[C@H](OC/C2=C\C=C\C[C@H](O)/C(C)=C/[C@H](CC)[C@@H](O[C@@H]3OC(C)(C)[C@@H](OC(=O)C(C)C)[C@H](O)[C@@H]3O)/C(C)=C/C(C)=C/C[C@@H]([C@@H](C)O)OC2=O)O[C@@H]1C [FIDAXOMICIN]	0.1 (≈ 0.106 µg/mL)	0.1 (≈ 0.106 µg/mL)				> 242								> 242	30 (≈ 31.7 µg/mL)	<= 2 uM	Activity (Clostridioides difficile [17]): Active; Cp [18]: 25 to 50 ng/mL
